In ChEMBL document CHEMBL3864180, “Buried Hydrogen Bond Interactions Contribute to the High Potency of Complement Factor D Inhibitors” (ACS Med Chem Lett, 2016):

Assays:
[1] = target: T1, Complement factor D (Homo sapiens, UniProt P00746); test: Binding affinity to complement factor D (unknown origin)
[2] = target: T1, Complement factor D; test: Binding affinity to recombinant human C-terminal 6His-tagged/biotinylated complement factor D (26 to 253 residues) expressed in Sf9 insect cells assessed as association constant measured after 300 to 900 secs by biolayer interferometry method
[3] = target: T1, Complement factor D; test: Binding affinity to recombinant human C-terminal 6His-tagged/biotinylated complement factor D (26 to 253 residues) expressed in Sf9 insect cells assessed as dissociation constant measured after 300 to 1800 secs by biolayer interferometry method
[4] = target: T1, Complement factor D; test: Binding affinity to recombinant human C-terminal 6His-tagged/biotinylated complement factor D (26 to 253 residues) expressed in Sf9 insect cells by biolayer interferometry method
Procedure, shortened: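 Biotinylated recombinant human factor D expressed in Sf9 insect cells; direct binding read by bio-layer interferometry. Kd taken from the mean of two independent experiments, with standard deviations.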

[5] = target: T1, Complement factor D; test: Competitive inhibition of human complement factor D preincubated for 1 hr followed by addition of Z-Lys-thiobenzyl ester as substrate measured over 50 mins at 1 min interval
Procedure, shortened: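 Enzyme was factor D purified from normal human serum. Substrate Z-Lys-thiobenzyl ester (Z-Lys-Sbzl), read by absorbance. IC50 is the average of at least two independent triplicate experiments.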

[6] = target: T1, Complement factor D; test: Inhibition of recombinant human C-terminal 6His-tagged complement factor D (26 to 253 residues) expressed in Sf9 insect cells preincubated for 1 hr followed by addition of Z-Lys-thiobenzyl ester as substrate measured over 50 mins at 1 min interval
Procedure, shortened: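 Enzyme was recombinant human factor D expressed in Sf9 insect cells. Substrate Z-Lys-thiobenzyl ester, read by absorbance. OD was converted to product concentration with an extinction coefficient of 13260 M-1cm-1 and a 0.29 cm path correction.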

T1 sequence (P00746 whole entry, the tested form may be a part): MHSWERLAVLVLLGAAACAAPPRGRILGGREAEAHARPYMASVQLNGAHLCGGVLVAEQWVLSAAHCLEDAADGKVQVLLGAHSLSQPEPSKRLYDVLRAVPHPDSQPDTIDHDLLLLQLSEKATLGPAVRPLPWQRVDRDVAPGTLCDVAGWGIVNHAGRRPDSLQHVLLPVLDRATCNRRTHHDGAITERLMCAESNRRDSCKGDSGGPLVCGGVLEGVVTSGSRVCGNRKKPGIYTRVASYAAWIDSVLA

SMILES | IC50 [1] | K [2] | K [3] | Kd [4] | IC50 [5] | IC50 [6]
O=c1[nH]c2ccccc2c(=O)o1 | 2900 nM | – | – | – | – | –
O=C(Nc1cccc(Br)n1)[C@@H]1C[C@H]2C[C@H]2N1C(=O)Cn1ncc2ccccc21 | – | 15800 M⁻¹ s⁻¹ | 0.189 s⁻¹ | – | – | –
O=C(Nc1cccc(Br)n1)[C@@H]1SCCN1C(=O)Cn1ncc2ccccc21 | – | 132000 M⁻¹ s⁻¹ | 0.292 s⁻¹ | – | – | –
N=C(N)c1cc2ccc(OC(=O)c3cccs3)cc2s1 | 98 nM | – | – | – | – | –
NC(=O)c1nn(CC(=O)N2[C@@H]3C[C@@H]3C[C@H]2C(=O)Nc2cccc(Br)n2)c2ncccc12 | – | 212000 M⁻¹ s⁻¹ | 0.00361 s⁻¹ | 17 nM | 31.9 nM | –
NC(=O)c1nn(CC(=O)N2CCS[C@H]2C(=O)Nc2cccc(Br)n2)c2ncccc12 | – | 173000 M⁻¹ s⁻¹ | 0.00327 s⁻¹ | 18.9 nM | 27.3 nM | 19 nM
